Data set [1] can be described thus: Inhibition of rat brain (Na+,K+)ATPase incubated for 10 mins followed by Kcl added in presence of appropriate Mg2+ and Na+. As to conditions: read-out: I50. The method, boiled down: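 Steroids added in ethanol to the (Na+,K+)ATPase tubes, at most 20 μL ethanol per tube. After 10 min, KCl was added to start (Na+,K+)ATPase activity. Where a steroid was insoluble in the medium, no precise value could be obtained.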

A short description of data set [2]: Inhibition of rat brain (Na+,K+)ATPase in presence of appropriate Mg2+ and Na+. As to conditions: read-out: I50.
Data set [3] is described as follows: Solubility of the compound in steroid medium. The format is physicochemical. A digest of the protocol:
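Observed in the (Na⁺,K⁺)ATPase assay medium. Steroids were added in ethanol to the enzyme tubes, at no more than 20 μL ethanol per tube. After 10 min, KCl was added to start (Na⁺,K⁺)ATPase activity.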

Take `C[C@]12CC[C@H](O)C[C@H]1CC[C@@H]1[C@@H]2CC[C@]2(C)[C@@H]([C@@H]3COC(=O)C3)CC[C@]12O`: the IC50 in data set [1] was 11 µM; in data set [2] it was 14 µM.

In the case of `C[C@]12CC[C@H](O)C[C@H]1CC[C@@H]1[C@@H]2CC[C@]2(C)[C@@H]([C@H]3COC(=O)C3)CC[C@]12O`, the results for the IC50 in data set [1] and in data set [2] were 12 µM and 14 µM, respectively.

`C=C1C(=O)OC[C@H]1[C@H]1CC[C@]2(O)[C@@H]3CC[C@@H]4C[C@@H](O)CC[C@]4(C)[C@H]3CC[C@]12C`: the IC50 was 60 µM in data set [1] and 70 µM in data set [2].

Turning to `C=C1C(=O)OC[C@@H]1[C@H]1CC[C@]2(O)[C@@H]3CC[C@@H]4C[C@@H](O)CC[C@]4(C)[C@H]3CC[C@]12C`, the IC50 in data set [1] and in data set [2] was 70 µM in each case.

Take `C=C1C(=O)OC[C@H]1[C@H]1CC=C2[C@@H]3CC[C@@H]4C[C@@H](O)CC[C@]4(C)[C@H]3CC[C@@]21C`: in data set [3], the solubility result was “Insoluble”. Also, the IC50 in data set [1] and in data set [2] was 100 µM each time.

As for `C=C1C(=O)OC[C@@H]1[C@H]1CC=C2[C@@H]3CC[C@@H]4C[C@@H](O)CC[C@]4(C)[C@H]3CC[C@@]21C`, the IC50 in data set [1] stood at 20 µM; in data set [2] it was 30 µM.

On to `C[C@]12CC[C@H](O)C[C@H]1CC[C@@H]1[C@@H]2CC[C@]2(C)[C@@H](C3=CC(=O)OC3)CC[C@]12O` [DIGITOXIGENIN], for which the IC50 in data set [1] and in data set [2] was 0.35 µM each time.

(Values after ChEMBL document CHEMBL3243993, “Cardenolide analogues. 4. (20R)- and (20S)-Cardanolides: on the roles of the 20(22)-ene and 14beta-hydroxyl in genin activity” (J Med Chem, 1979).)
